In ChEMBL document CHEMBL1149384, “Identification of a novel spiropiperidine opioid receptor-like 1 antagonist class by a focused library approach featuring 3D-pharmacophore similarity” (J Med Chem, 2006):
pEC50, pIC50: −log10 of the molar value.

Legend:
[1] = biological target: T1, Nociceptin receptor (Homo sapiens, UniProt P41146); assay: Displacement of [125I]Tyr-nociceptin from cloned human ORL1 expressed in CHO cells; format: cell-based
Method in brief: (§1)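 Radioligand displacement using membrane fractions of CHO cells stably expressing cloned human receptors. IC50 reported as mean of three independent determinations, each in duplicate.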

[2] = biological target: T1, Nociceptin receptor; assay: Antagonist activity on nociceptin-induced [35S]GTP-gamma-S binding to ORL1 expressed in CHO cells; format: functional, cell-based
Method in brief: (§2)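 [35S]GTPγS binding in membrane fractions from CHO cells stably expressing human ORL1. Antagonism: IC50 against nociceptin-stimulated binding. Agonism: EC50 relative to maximal binding produced by nociceptin. Means of three independent determinations, each in duplicate.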

[3] = biological target: T1, Nociceptin receptor; assay: Agonist activity on nociceptin-induced maximal [35S]GTP-gamma-S binding to ORL1 expressed in CHO cells; format: functional, cell-based; method in brief: as §2
[4] = biological target: Mu-type opioid receptor (Homo sapiens, UniProt P35372); assay: Displacement of [3H]diprenorphin from cloned human mu opioid receptor expressed in CHO cells; format: cell-based; method in brief: as §1
[5] = biological target: Kappa-type opioid receptor (Homo sapiens, UniProt P41145); assay: Displacement of [3H]U-69593 from cloned human kappa opioid receptor expressed in CHO cells; format: cell-based; method in brief: as §1
[6] = biological target: Delta-type opioid receptor (Homo sapiens, UniProt P41143); assay: Displacement of [3H]naltrindole from cloned human delta opioid receptor expressed in CHO cells; format: cell-based; method in brief: as §1
[7] = Distribution coefficient (LogD) between octanol and buffer; format: physicochemical
[8] = test system: Rattus norvegicus; assay: Brain level in rat after administration of 10 mg/kg, sc; format: ADME, organism-based; set-up: dose 10 mg/kg, route subcutaneous; details: in vivo
Method in brief: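 Rats dosed 10 mg/kg sc. Plasma and brain collected 1 h after dosing and drug concentration measured, n = 3 per group. Plasma in nM, brain in nmol/g brain.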

[9] = test system: Mus musculus; assay: Antagonist activity as % reversal against the reduction in locomotor activity produced by an ORL1 agonist in CD1 mice at 10 mg/kg, sc; format: functional; set-up: scale not given: the % may be the effect or the level left; details: route subcutaneous
Method in brief: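 Mice given test agent 10 mg/kg sc against an ORL1 agonist that reduces locomotor activity. Activity counted over 60 min. Value is % reversal of the agonist response, mean ± SEM, n = 7–8 per group.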

Sequence of Mu-type opioid receptor (P35372 whole entry): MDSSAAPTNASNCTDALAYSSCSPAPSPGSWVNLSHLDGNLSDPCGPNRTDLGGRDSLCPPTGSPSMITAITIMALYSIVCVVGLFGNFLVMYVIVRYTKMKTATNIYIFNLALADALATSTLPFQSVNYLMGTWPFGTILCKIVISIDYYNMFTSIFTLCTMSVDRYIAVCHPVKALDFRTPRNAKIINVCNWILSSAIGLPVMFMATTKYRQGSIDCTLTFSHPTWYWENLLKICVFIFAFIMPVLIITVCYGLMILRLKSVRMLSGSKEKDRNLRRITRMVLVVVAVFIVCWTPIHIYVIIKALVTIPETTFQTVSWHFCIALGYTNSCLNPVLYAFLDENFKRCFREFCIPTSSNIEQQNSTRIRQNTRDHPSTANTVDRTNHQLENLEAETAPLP
Sequence of Kappa-type opioid receptor (P41145 whole entry): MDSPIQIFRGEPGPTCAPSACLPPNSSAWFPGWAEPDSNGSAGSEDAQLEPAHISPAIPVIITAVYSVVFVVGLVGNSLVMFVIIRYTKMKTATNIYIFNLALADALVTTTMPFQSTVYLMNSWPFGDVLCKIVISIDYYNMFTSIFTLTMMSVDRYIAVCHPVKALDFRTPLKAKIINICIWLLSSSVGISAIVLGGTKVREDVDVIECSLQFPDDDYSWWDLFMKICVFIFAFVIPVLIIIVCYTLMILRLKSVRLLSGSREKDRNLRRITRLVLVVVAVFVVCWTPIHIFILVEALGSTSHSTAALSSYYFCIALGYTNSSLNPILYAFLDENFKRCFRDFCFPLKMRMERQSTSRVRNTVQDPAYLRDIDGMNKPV
T1 sequence (P41146 whole entry): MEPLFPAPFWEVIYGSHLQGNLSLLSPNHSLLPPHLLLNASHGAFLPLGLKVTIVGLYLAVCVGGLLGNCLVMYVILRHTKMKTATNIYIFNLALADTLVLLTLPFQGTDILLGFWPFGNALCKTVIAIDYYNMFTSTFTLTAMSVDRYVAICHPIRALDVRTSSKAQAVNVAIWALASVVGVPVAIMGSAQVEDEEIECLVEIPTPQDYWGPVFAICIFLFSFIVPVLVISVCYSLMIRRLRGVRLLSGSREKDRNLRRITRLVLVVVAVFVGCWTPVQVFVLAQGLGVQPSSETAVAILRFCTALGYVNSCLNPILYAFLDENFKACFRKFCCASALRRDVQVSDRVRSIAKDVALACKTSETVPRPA
Sequence of Delta-type opioid receptor (P41143 whole entry): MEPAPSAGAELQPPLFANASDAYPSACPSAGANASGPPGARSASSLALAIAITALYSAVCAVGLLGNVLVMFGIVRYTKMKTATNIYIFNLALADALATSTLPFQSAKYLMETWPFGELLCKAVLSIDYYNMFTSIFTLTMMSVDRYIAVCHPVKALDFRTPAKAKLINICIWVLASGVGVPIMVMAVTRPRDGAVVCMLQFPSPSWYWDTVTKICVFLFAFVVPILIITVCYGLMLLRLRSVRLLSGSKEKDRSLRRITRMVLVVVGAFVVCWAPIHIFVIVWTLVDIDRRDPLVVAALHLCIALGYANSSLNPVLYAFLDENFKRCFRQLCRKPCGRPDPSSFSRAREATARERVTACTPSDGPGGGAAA

SMILES	pIC50 [1]	also measured
O=C(NCCCN1CCC2(CCc3ccccc32)CC1)c1ccccc1Nc1ccccc1	6.64	
CC1=Cc2ccccc2C1C(=O)NCCCN1CCC2(CCc3ccccc32)CC1 (configuration not stated)	< 6.00	
O=C(NCCCN1CCC2(CCc3ccccc32)CC1)c1ncccc1C(O)c1ccccc1 (configuration not stated)	< 6.00	
CC(C)(C)C(Cc1ccccc1)C(=O)NCCCN1CCC2(CCc3ccccc32)CC1 (configuration not stated)	< 6.00	
CC(C)(C)OC(=O)NC1(C(=O)NCCCN2CCC3(CCc4ccccc43)CC2)CCCCC1	< 6.00	
CC(Oc1ccccc1)C(=O)NCCCN1CCC2(CCc3ccccc32)CC1 (configuration not stated)	6.05	
O=C(NCCCN1CCC2(CCc3ccccc32)CC1)c1ncccc1-c1ccccc1	< 6.00	
O=C(NCCCN1CCC2(CCc3ccccc32)CC1)C1Cc2ccccc2C1	< 6.00	
COc1ccc2c(c1)CC(CC(=O)NCCCN1CCC3(CCc4ccccc43)CC1)C2=O (configuration not stated)	< 6.00	
O=C(/C=C/c1c[nH]c2ccccc12)NCCCN1CCC2(CCc3ccccc32)CC1	< 6.00	
O=C1CC(C(=O)NCCCN2CCC3(CCc4ccccc43)CC2)c2ccccc21 (configuration not stated)	< 6.00	
CC(Oc1ccc(Cl)cc1Cl)C(=O)NCCCN1CCC2(CCc3ccccc32)CC1 (configuration not stated)	< 6.00	
O=C(NCCCN1CCC2(CCc3ccccc32)CC1)C(=O)c1c[nH]c2ccccc12	6.48	
O=C(CC1Cc2ccccc2C1)NCCCN1CCC2(CCc3ccccc32)CC1	< 6.00	
COC(C(=O)NCCCN1CCC2(CCc3ccccc32)CC1)c1ccccc1 (configuration not stated)	< 6.00	
O=C(NCCCN1CCC2(CC1)OCc1ccccc12)[C@H]1CCCN1Cc1ccccc1	9.57	Activity [8]: 4.37 nM/g; pIC50 [2]: 9.82; pEC50 [3]: < 6.00; Activity [9]: 88%; pIC50 [4]: 5.17; pIC50 [5]: 5.60; pIC50 [6]: < 5.00
O=C(N[C@H]1CCCC[C@@H]1C(=O)NCCCN1CCC2(CCc3ccccc32)CC1)c1ccccc1	< 6.00	
O=C(Cc1ccccc1)NCCCN1CCC2(CCc3ccccc32)CC1	< 6.00	
O=C(Cc1ccccc1)C(=O)NCCCN1CCC2(CCc3ccccc32)CC1	< 6.00	
O=C(Cc1cccc2ccccc12)NCCCN1CCC2(CCc3ccccc32)CC1	< 6.00	
CC(NC(=O)c1ccccc1)C(=O)NCCCN1CCC2(CCc3ccccc32)CC1 (configuration not stated)	< 6.00	

SMILES	pIC50 [1]	also measured
O=C(N[C@H]1CCCC[C@H]1C(=O)NCCCN1CCC2(CCc3ccccc32)CC1)c1ccccc1	< 6.00	
O=C(NCCCN1CCC2(CCc3ccccc32)CC1)C1(c2ccccc2)CCCC1	< 6.00	
O=C(NCCCN1CCC2(CCc3ccccc32)CC1)[C@H]1COCN1C(=O)OCc1ccccc1	6.88	
O=C(NCCCN1CCC2(CCc3ccccc32)CC1)c1cc(=O)c2ccccc2o1	< 6.00	
COc1ccccc1/C=C\C(=O)NCCCN1CCC2(CCc3ccccc32)CC1	< 6.00	
O=C1N[C@@H](Cc2ccccc2)[C@@H](C(=O)NCCCN2CCC3(CCc4ccccc43)CC2)O1	7.52	
Cc1onc(-c2ccccc2)c1C(=O)NCCCN1CCC2(CCc3ccccc32)CC1	< 6.00	
O=C(NCCCN1CCC2(CCc3ccccc32)CC1)C1CCc2ccccc2C1 (configuration not stated)	< 6.00	
O=C(NCCCN1CCC2(CCc3ccccc32)CC1)C1CCN(c2ncccn2)CC1	< 6.00	
O=C(NCCCN1CCC2(CCc3ccccc32)CC1)c1ccc(-c2ccc(Cl)cc2)o1	< 6.00	
O=C(NCCCN1CCC2(CCc3ccccc32)CC1)C1Cc2ccccc21 (configuration not stated)	< 6.00	
O=C(NCCCN1CCC2(CCc3ccccc32)CC1)C1Cc2ccccc2N1c1ccccc1 (configuration not stated)	< 6.00	
O=C(NCCCN1CCC2(CCc3ccccc32)CC1)C1CC1c1ccccc1 (configuration not stated)	< 6.00	
O=C(NCCCN1CCC2(CCc3ccccc32)CC1)C(=O)c1cnn(-c2ccccc2)c1C(F)(F)F	< 6.00	
O=C(NCCCN1CCC2(CCc3ccccc32)CC1)C(O)(c1ccccc1)C1CCCCC1 (configuration not stated)	< 6.00	
Cc1ccc(C(=O)/C=C/C(=O)NCCCN2CCC3(CCc4ccccc43)CC2)cc1	< 6.00	
O=C(NCCCN1CCC2(CCc3ccccc32)CC1)c1ncccc1Oc1ccccc1	< 6.00	
O=C(NCCCN1CCC2(CCc3ccccc32)CC1)c1ccccc1Cc1ccccc1	7.68	
O=C(NCCCN1CCC2(CCc3ccccc32)CC1)[C@H](O)Cc1ccccc1	< 6.00	
O=C(NCCCN1CCC2(CCc3ccccc32)CC1)c1cccc2c1Cc1ccccc1-2	< 6.00	
C[C@@H](O)[C@H](NC(=O)c1ccccc1)C(=O)NCCCN1CCC2(CCc3ccccc32)CC1	< 6.00	

The next lines start with results.

pIC50 [1]	SMILES	also measured
< 6.00	O=C(NCCCN1CCC2(CCc3ccccc32)CC1)c1cccc(Oc2ccccc2)c1	
6.06	CC(C)(Oc1ccc(Cl)cc1)C(=O)NCCCN1CCC2(CCc3ccccc32)CC1	
< 6.00	O=C(NCCCN1CCC2(CCc3ccccc32)CC1)[C@@H]1CCCN1C(=O)c1ccccc1	
< 6.00	O=C(NCCCN1CCC2(CCc3ccccc32)CC1)C(Cc1ccccc1)c1ccccc1 (configuration not stated)	
6.54	O=C(CSc1nc2ccccc2s1)NCCCN1CCC2(CCc3ccccc32)CC1	
< 6.00	CC(=O)N/C(=C\c1ccccc1)C(=O)NCCCN1CCC2(CCc3ccccc32)CC1	
< 6.00	CN(CC(=O)NCCCN1CCC2(CCc3ccccc32)CC1)C(=O)c1ccccc1	
6.20	O=C(NCCCN1CCC2(CCc3ccccc32)CC1)C1(c2ccccc2)CCCCC1	
< 6.00	O=C(Cc1ccc2c(c1)OCO2)C(=O)NCCCN1CCC2(CCc3ccccc32)CC1	
< 6.00	O=C(NCCCN1CCC2(CCc3ccccc32)CC1)C1CCCCC1C(=O)Nc1ccccc1 (configuration not stated)	
8.09	O=C(NCCCN1CCC2(CCc3ccccc32)CC1)c1ccccc1Oc1ccccc1	pIC50 [2]: 8.40; pEC50 [3]: < 5.00; pIC50 [4]: < 5.00; pIC50 [5]: 5.02; pIC50 [6]: < 5.00
< 6.00	O=C(Cc1ccc2ccccc2c1)NCCCN1CCC2(CCc3ccccc32)CC1	
9.66	O=C(NCCCN1CCC2(CCc3ccccc32)CC1)[C@H]1CCCN1Cc1ccccc1	pIC50 [2]: 9.92; pEC50 [3]: < 6.00; pIC50 [4]: 5.37; pIC50 [5]: 6.02; pIC50 [6]: < 5.00; logD [7]: 2.7
6.47	O=C(Cc1cccc(Oc2ccccc2)c1)NCCCN1CCC2(CCc3ccccc32)CC1	
6.77	O=C(CSc1ccccc1)NCCCN1CCC2(CCc3ccccc32)CC1	
6.14	O=C(CCc1ccccc1)NCCCN1CCC2(CCc3ccccc32)CC1	
6.46	O=C(CCCc1ccccc1)NCCCN1CCC2(CCc3ccccc32)CC1	
6.44	O=C(CCc1c[nH]c2ccccc12)NCCCN1CCC2(CCc3ccccc32)CC1	
7.33	O=C(NCCCN1CCC2(CCc3ccccc32)CC1)[C@@H]1CCCN1Cc1ccccc1	pIC50 [2]: 7.38; pEC50 [3]: < 5.00; pIC50 [4]: < 5.00; pIC50 [5]: 5.10; pIC50 [6]: < 5.00
7.62	O=C(NCCCN1CCC2(CCc3ccccc32)CC1)[C@H]1COC(=O)N1Cc1ccccc1	
6.27	O=C(/C=C/c1ccccc1)NCCCN1CCC2(CCc3ccccc32)CC1	
8.00	O=C(NCCCN1CCC2(CCc3ccccc32)CC1)c1ccccc1-c1ccccc1	pIC50 [2]: 8.08; pEC50 [3]: < 5.00; pIC50 [4]: < 5.00; pIC50 [5]: 5.43; pIC50 [6]: < 5.00; logD [7]: 3.1
7.92	O=C(NCCCN1CCC2(CCc3ccccc32)CC1)[C@@H](O)Cc1ccccc1	pIC50 [2]: 8.12; pEC50 [3]: < 5.00; pIC50 [4]: < 5.00; pIC50 [5]: 5.16; pIC50 [6]: < 5.00
7.30	O=C(NCCCN1CCC2(CCc3ccccc32)CC1)[C@H]1CCC(=O)N1Cc1ccccc1	
7.08	O=C(NCCCN1CCC2(CCc3ccccc32)CC1)c1ccccc1OCc1ccccc1	pIC50 [2]: 6.96; pEC50 [3]: < 5.00; pIC50 [4]: < 5.00; pIC50 [5]: 5.64; pIC50 [6]: < 5.00
6.24	O=C(NCCCN1CCC2(CCc3ccccc32)CC1)c1ccccc1C(O)c1ccccc1 (configuration not stated)	
